Assay results from ChEMBL document CHEMBL2062375, “Discovery of an orally efficacious inhibitor of anaplastic lymphoma kinase” (J Med Chem, 2012).
The source made the active and inactive calls. The calls are words filed in the database; no cut-off is given here.

Key:
[1] = Half life in SCID mouse at 1 mg/kg, iv; format: ADME, organism-based; parameters: dose 1 mg/kg, route intravenous; settings: in vivo
Procedure, shortened: (§1)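 Mouse PK. IV via the lateral tail vein in 3% DMSO/30% Solutol/67% PBS, or oral gavage in 100% PEG400, 100 μL dose volume, after an overnight fast. Trunk blood was taken from three mice per time point over 6 h. Plasma was acetonitrile-precipitated and analysed by LC-MS/MS. Parameters were derived noncompartmentally.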

[2] = Half life in Sprague-Dawley rat at 1 mg/kg, iv; format: ADME, organism-based; parameters: dose 1 mg/kg, route intravenous; settings: in vivo
Procedure, shortened: (§2)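 Rat PK. IV via the lateral tail vein, 1 mL/kg in 3% DMSO/30% Solutol/67% PBS, or oral gavage at 5 mL/kg in 40% HPβCD, after an overnight fast. Serial tail-vein blood was taken into heparin over 6 h. Plasma was acetonitrile-precipitated and analysed by LC-MS/MS. Parameters were noncompartmental, n = 3, mean ± SEM.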

[3] = Volume of distribution in Sprague-Dawley rat at 1 mg/kg, iv; format: ADME, organism-based; parameters: dose 1 mg/kg, route intravenous; settings: in vivo
Procedure, shortened: (§3)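 IV PK: rats via lateral tail vein (1 mL/kg; 3% DMSO/30% Solutol/67% PBS), serial tail-vein blood over 6 h. Dogs and monkeys via saphenous vein (0.5 mL/kg in 40% HPβCD), femoral-vein blood over 24 h. Acetonitrile protein precipitation, LCMS/MS; noncompartmental parameters from individual animals, n = 3, mean ± SEM.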

[4] = AUC in Sprague-Dawley rat at 1 mg/kg, iv; format: ADME, organism-based; parameters: dose 1 mg/kg, route intravenous; settings: plasma; procedure, shortened: as §2
[5] = Half life in Beagle dog at 1 mg/kg, iv; format: ADME, organism-based, Canis lupus familiaris; parameters: dose 1 mg/kg, route intravenous; settings: in vivo
Procedure, shortened: (§4)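 Dog and monkey PK. IV 0.5 mL/kg in 40% HPβCD via the saphenous vein. Oral dosing was 1 mL/kg by gavage in dogs and 2 mL/kg by nasogastric tube in monkeys, after an overnight fast. Serial femoral-vein blood was taken into heparin over 24 h. Plasma was acetonitrile-precipitated and analysed by LC-MS/MS. Parameters were noncompartmental, n = 3, mean ± SEM.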

[6] = Volume of distribution in Beagle dog at 1 mg/kg, iv; format: ADME, organism-based, Canis lupus familiaris; parameters: dose 1 mg/kg, route intravenous; settings: in vivo; procedure, shortened: as §3
[7] = Tmax in SCID mouse at 10 mg/kg, po; format: ADME, organism-based; parameters: dose 10 mg/kg, route oral; settings: in vivo
Procedure, shortened: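 Mouse oral PK: overnight fast, gavage of 100 μL in 100% PEG400; trunk blood from three mice per time point over 6 h; plasma acetonitrile-precipitated and analysed by LCMS/MS, noncompartmental parameters.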

[8] = Half life in SCID mouse at 10 mg/kg, po; format: ADME, organism-based; parameters: dose 10 mg/kg, route oral; settings: in vivo; procedure, shortened: as §1
[9] = AUC in Beagle dog at 10 mg/kg, po; format: ADME, organism-based, Canis lupus familiaris; parameters: dose 10 mg/kg, route oral; settings: plasma; procedure, shortened: as §4
[10] = AUC in cynomolgus monkey at 10 mg/kg, po; format: ADME, organism-based, Macaca fascicularis; parameters: dose 10 mg/kg, route oral; settings: plasma; procedure, shortened: as §4
[11] = Cmax in rat at 10 mg/kg, po; format: ADME, organism-based; parameters: dose 10 mg/kg, route oral; settings: in vivo
Procedure, shortened: (§5)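 Rat oral dose escalation at 10, 30, 55 and 100 mg/kg. Gavage at 5 mL/kg in 40% HPβCD after an overnight fast. Serial tail-vein blood was drawn into heparinized tubes. Plasma was protein-precipitated with acetonitrile and assayed by LC-MS/MS. Cmax and AUC0–12 were derived noncompartmentally; n = 2 at 10 mg/kg.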

[12] = Cmax in rat at 55 mg/kg, po; format: ADME, organism-based; parameters: dose 55 mg/kg, route oral; settings: in vivo; procedure, shortened: as §5
[13] = Cmax in rat at 100 mg/kg, po; format: ADME, organism-based; parameters: dose 100 mg/kg, route oral; settings: in vivo; procedure, shortened: as §5
[14] = AUC (0 to 12 hrs) in rat 10 mg/kg, po; format: ADME, organism-based; parameters: time < 12 hr, dose 10 mg/kg, route oral; settings: plasma; procedure, shortened: as §5
[15] = Drug level in SCID mouse tumor xenografted with human KARPAS299 cells expressing NPM-ALK at 30 mg/kg, po after 2 hrs by LC-MS/MS analysis; format: ADME, organism-based, Neoplasm, KARPAS-299; parameters: dose 30 mg/kg, route oral; settings: read-out: Drug uptake
[16] = Drug level in SCID/beige mouse tumor xenografted with human KARPAS299 cells expressing NPM-ALK at 10 mg/kg, po bid after 2 hrs post last dose by LC-MS/MS analysis; format: ADME, organism-based, Neoplasm, KARPAS-299; parameters: dose 10 mg/kg, route oral; settings: read-out: Drug uptake
Procedure, shortened: (§6)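 Female SCID/beige mice, 6–8 weeks old, implanted sc in the left flank with exponentially growing Karpas-299 cells. At about 600 mm³ tumours, mice were randomized (8–10/group) and given PEG400 vehicle or compound orally b.i.d., 100 μL, for 12 days. Tumour volume (0.5236LW(L+W)/2) and body weight were recorded every 2–3 days; Mann–Whitney test. Plasma and tumour levels were measured by LC-MS/MS 2 h after the final dose, mean ± SEM.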

SH-SY5Y = assay: Antitumor activity against human SH-SY5Y cells expressing ALK mutant R1275Q assessed as growth inhibition administered as po bid; format: functional, organism-based
SK-N-AS = assay: Antitumor activity against human SK-N-AS cells expressing wild type ALK assessed as growth inhibition administered as po bid; format: functional, organism-based
KARPAS-299 = assay: Antitumor activity against human KARPAS299 cells expressing NPM-ALK xenografted in SCID mouse assessed as tumor regression at 30 mg/kg, po bid for 12 days; format: functional, organism-based; parameters: dose 30 mg/kg; procedure, shortened: as §6
Rattus norvegicus = assay: Ratio of Cmax at 10 mg/kg, po to Cmax at 100 mg/kg, po in rat; format: ADME, organism-based; settings: in vivo
Procedure, shortened: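 Oral dose-escalation PK study in rats at 10, 30, 55 and 100 mg/kg. […] The ratio compares the 10 mg/kg value with the 100 mg/kg value.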

[17] = Drug level in SCID mouse tumor xenografted with human KARPAS299 cells expressing NPM-ALK at 30 mg/kg, po after 24 hrs by LC-MS/MS analysis; format: ADME, organism-based, Neoplasm, KARPAS-299; parameters: dose 30 mg/kg, route oral; settings: read-out: Drug uptake
[18] = molecular target: T1, ALK tyrosine kinase receptor (Homo sapiens, UniProt Q9UM73); assay: Inhibition of human ALK cytoplasmic domain expressed in baculovirus using GST-PLCgamma as substrate preincubated for 15 mins before substrate addition measured after 1 hr by time resolved fluorescence assay
T1 sequence (Q9UM73 whole entry, the tested form may be a part): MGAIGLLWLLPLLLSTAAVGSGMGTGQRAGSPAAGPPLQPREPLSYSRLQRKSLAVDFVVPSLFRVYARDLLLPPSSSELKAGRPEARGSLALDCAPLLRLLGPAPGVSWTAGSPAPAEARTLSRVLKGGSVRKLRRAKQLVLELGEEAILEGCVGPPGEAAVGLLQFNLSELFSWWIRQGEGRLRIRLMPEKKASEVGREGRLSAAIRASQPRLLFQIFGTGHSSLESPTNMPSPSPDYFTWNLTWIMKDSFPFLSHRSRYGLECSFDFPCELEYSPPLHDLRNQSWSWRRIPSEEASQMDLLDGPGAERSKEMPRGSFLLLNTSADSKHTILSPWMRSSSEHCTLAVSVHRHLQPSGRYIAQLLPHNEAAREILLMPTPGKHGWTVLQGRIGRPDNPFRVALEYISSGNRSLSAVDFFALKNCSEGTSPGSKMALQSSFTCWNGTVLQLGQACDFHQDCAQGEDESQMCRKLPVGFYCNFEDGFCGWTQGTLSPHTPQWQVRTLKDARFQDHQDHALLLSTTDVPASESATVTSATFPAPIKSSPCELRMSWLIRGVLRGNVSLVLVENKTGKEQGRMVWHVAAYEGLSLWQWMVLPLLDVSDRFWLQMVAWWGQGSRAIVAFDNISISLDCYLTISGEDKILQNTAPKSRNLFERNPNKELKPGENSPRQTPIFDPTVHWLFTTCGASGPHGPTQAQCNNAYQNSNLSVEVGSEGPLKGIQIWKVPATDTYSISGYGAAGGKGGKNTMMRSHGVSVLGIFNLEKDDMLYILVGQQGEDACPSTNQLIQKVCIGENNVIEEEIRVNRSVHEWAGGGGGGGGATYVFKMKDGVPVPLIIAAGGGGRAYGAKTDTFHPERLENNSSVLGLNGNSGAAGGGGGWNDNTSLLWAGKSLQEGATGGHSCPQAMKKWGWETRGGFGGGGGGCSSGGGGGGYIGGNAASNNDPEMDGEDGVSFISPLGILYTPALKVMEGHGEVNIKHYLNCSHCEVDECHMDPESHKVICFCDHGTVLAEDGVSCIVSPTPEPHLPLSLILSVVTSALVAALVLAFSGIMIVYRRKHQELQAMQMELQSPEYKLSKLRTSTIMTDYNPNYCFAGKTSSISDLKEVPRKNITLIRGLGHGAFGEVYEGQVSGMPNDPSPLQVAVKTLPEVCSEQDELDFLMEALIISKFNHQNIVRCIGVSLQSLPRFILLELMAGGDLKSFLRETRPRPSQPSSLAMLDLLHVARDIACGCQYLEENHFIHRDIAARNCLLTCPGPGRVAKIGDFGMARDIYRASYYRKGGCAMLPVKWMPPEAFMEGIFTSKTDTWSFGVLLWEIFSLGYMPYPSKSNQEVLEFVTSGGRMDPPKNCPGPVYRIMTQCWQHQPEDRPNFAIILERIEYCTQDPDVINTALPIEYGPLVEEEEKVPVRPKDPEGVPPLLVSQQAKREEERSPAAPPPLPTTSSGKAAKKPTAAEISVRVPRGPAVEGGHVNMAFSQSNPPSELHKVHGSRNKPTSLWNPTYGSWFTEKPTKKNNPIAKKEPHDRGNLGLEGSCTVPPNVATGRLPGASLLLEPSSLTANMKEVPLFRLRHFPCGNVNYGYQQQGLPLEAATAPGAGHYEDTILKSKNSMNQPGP

[19] = molecular target: T1, ALK tyrosine kinase receptor; assay: Inhibition of ALK tyrosine phosphorylation in human Karpas-299 cells after 2 hrs in presence of mouse plasma; format: cell-based
Focal adhesion kinase 1 = Focal adhesion kinase 1 (Homo sapiens, UniProt Q05397); assay: Inhibition of human FAK
Procedure, shortened: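 Commercial activity-assay panel of 259 kinases. Each kinase was first screened at 1 μM, and those inhibited by ≥90% went on to full IC50 determination.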

[20] = molecular target: Vascular endothelial growth factor receptor 3 (Homo sapiens, UniProt P35916); assay: Inhibition of human Flt4
Procedure, shortened: (§7)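 Millipore KinaseProfiler activity assays on a 259-kinase panel; kinases inhibited by ≥90% at 1 μM then taken to full IC50 determination.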

[21] = molecular target: T2, Ribosomal protein S6 kinase alpha-6 (Homo sapiens, UniProt Q9UK32); assay: Inhibition of human Rsk4; procedure, shortened: as §7
T2 sequence (Q9UK32 whole entry): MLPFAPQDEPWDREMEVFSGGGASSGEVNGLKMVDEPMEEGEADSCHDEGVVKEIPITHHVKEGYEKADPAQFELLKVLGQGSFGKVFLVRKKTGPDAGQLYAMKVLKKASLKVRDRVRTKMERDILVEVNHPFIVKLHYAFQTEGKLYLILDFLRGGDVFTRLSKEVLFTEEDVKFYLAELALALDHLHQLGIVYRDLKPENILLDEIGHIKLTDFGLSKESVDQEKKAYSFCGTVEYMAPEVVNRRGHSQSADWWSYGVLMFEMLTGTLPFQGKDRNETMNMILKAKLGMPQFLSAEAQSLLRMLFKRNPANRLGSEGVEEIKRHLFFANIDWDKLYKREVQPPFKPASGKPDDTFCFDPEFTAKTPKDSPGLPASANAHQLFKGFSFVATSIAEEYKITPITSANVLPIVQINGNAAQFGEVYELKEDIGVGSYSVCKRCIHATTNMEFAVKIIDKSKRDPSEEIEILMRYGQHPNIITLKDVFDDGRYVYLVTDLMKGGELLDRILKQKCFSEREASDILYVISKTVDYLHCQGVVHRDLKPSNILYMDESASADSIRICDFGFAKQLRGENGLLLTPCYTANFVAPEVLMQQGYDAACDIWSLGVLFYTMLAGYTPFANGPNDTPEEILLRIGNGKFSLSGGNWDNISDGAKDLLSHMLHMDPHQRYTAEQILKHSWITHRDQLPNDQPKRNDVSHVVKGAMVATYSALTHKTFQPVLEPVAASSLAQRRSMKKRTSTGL

[22] = molecular target: Ribosomal protein S6 kinase alpha-3 (Homo sapiens, UniProt P51812); settings: 1 uM
Sequence of Ribosomal protein S6 kinase alpha-3 (P51812 whole entry): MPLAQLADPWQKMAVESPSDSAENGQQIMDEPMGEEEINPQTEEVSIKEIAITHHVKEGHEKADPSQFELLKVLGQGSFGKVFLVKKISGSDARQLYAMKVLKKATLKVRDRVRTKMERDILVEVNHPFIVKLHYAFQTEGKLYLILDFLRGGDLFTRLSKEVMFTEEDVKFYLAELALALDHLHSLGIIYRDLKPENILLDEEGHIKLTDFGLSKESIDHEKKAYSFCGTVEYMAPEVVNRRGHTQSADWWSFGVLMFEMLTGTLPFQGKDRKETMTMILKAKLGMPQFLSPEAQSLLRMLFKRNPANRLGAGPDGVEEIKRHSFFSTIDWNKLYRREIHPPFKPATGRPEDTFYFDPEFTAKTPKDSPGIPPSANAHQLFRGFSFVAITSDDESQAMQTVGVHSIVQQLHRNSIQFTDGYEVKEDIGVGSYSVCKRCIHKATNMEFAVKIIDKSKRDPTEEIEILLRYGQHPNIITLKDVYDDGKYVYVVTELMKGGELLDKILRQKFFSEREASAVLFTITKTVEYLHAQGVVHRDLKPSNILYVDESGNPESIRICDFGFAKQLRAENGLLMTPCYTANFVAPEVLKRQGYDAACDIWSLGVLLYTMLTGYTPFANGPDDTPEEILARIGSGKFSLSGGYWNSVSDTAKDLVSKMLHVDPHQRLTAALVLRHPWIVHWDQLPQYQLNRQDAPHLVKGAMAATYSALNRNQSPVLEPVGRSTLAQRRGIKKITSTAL

[23] = molecular target: T2, Ribosomal protein S6 kinase alpha-6; settings: 1 uM
Activated CDC42 kinase 1 = Activated CDC42 kinase 1 (Homo sapiens, UniProt Q07912); settings: 1 uM
[24] = molecular target: Tyrosine-protein kinase Fer (Homo sapiens, UniProt P16591); settings: 1 uM
Sequence of Tyrosine-protein kinase Fer (P16591 whole entry, looked up): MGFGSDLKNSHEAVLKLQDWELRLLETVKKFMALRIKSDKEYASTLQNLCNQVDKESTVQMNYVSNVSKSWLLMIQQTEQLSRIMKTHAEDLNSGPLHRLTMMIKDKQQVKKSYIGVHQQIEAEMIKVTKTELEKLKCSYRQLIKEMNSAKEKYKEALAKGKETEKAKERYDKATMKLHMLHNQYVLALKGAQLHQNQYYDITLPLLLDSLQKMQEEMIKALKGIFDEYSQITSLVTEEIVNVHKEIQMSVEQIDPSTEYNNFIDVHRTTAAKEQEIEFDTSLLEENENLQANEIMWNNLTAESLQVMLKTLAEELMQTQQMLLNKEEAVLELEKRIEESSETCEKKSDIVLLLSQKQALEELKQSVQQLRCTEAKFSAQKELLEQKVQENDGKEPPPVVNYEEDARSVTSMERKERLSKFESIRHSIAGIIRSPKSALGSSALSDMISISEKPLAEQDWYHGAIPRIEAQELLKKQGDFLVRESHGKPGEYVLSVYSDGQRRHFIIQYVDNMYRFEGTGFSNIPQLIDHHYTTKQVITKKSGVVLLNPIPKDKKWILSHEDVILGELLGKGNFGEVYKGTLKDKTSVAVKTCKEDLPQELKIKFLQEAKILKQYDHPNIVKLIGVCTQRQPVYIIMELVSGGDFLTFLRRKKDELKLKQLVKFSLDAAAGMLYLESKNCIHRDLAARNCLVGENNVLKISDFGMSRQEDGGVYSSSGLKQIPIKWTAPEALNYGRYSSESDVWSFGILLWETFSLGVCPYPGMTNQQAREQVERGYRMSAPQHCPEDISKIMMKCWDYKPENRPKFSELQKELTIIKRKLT

[25] = molecular target: Tyrosine-protein kinase Fes/Fps (Homo sapiens, UniProt P07332); settings: 1 uM
[26] = molecular target: Mitogen-activated protein kinase kinase kinase kinase 2 (Homo sapiens) (UniProt Q12851); settings: 1 uM
Sequence of Mitogen-activated protein kinase kinase kinase kinase 2 (Homo sapiens) (Q12851 whole entry): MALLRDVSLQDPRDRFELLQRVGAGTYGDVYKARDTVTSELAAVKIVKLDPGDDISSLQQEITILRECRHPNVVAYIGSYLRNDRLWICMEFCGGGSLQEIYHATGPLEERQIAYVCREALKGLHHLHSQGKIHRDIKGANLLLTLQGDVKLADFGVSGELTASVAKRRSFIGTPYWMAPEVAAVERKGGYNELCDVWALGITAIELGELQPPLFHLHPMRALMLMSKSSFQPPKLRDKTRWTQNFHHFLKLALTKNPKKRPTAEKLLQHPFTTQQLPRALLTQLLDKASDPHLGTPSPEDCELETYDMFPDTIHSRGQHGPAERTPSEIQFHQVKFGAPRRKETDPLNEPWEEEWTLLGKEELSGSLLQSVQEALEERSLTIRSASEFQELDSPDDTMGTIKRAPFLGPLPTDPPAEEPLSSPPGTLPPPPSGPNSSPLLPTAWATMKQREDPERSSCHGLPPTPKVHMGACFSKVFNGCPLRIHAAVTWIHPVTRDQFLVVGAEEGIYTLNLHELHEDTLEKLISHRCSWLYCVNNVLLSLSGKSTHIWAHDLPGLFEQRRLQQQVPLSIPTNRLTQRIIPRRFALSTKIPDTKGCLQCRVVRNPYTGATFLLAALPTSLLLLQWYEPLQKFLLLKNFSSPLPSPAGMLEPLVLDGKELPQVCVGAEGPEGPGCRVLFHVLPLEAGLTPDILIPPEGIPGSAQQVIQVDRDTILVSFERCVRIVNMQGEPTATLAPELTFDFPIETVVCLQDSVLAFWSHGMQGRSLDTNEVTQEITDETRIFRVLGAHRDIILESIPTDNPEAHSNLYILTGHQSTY

Question: What does the source list for `COc1c(Nc2ncc(Cl)c(N[C@H]3[C@@H](C(N)=O)[C@@H]4C=C[C@H]3C4)n2)ccc2c1CC[C@@H](N1CCOCC1)CC2`?
Answer: half-life [1]: 1.8 h; half-life [2]: 0.9 h; Vd [3]: 1.3 L/kg; AUC [4]: 989 ng·h/mL; half-life [5]: 2.4 h; Vd [6]: 8.2 L/kg; Tmax [7]: 1 h; half-life [8]: 1.8 h; AUC [9]: 2130 ng·h/mL; AUC [10]: 954 ng·h/mL; Cmax [11]: 349 ng/mL; Cmax [12]: 2250 ng/mL; Cmax [13]: 3050 ng/mL; AUC(0-t) at 12 h [14]: 2570 ng·h/mL; concentration at 2 h [15]: 2630 ng/g; concentration at 2 h [16]: 686 ng/g; growth inhibition (GI) (SH-SY5Y): Active; growth inhibition (GI) (SK-N-AS): inactive; Activity (KARPAS-299): Active; Ratio (Rattus norvegicus): 9; concentration at 24 h [17]: 100 ng/g; IC50 [18]: 0.0019 µM; IC50 [19]: 0.02 µM; IC50 (Focal adhesion kinase 1): 0.133 µM; IC50 [20]: 0.048 µM; IC50 [21]: 0.019 µM; inhibition [22]: > 90%; inhibition [23]: > 90%; inhibition (Activated CDC42 kinase 1): > 90%; inhibition [24]: > 90%; inhibition [25]: > 90%; inhibition [26]: > 90%
